# High-throughput results from PubChem BioAssay.
# SKN-1 inh: suppressors of acrylamide-induced Pgst-4::GFP reporter in worms, primary screen, SKN-1 inhibitor project, whole organism, uHTS, GFP/RFP fluorescence ratio, strain VP596. C. elegans VP596 Pgst-4::GFP/RFP ratio, 24 h. inhibition, % at 21.8 µM. 360,000 compounds, 0.49% hits. AID 624304, 2012;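 active = interference check ratio from 0.5 to 1.5 plus GFP to RFP signal ratio inhibition reaching or exceeding a fixed threshold, cut at about 30% in these data, passing the limit was not always enough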
# MT1-MMP act inh: blockers of MT1-MMP proenzyme processing, primary screen, HT1080 RFP-PRO-GFP cells, GFP/RFP fluorescence. Matrix metalloproteinase-14 (Homo sapiens), P50281. GFP/RFP ratio fluorescence, overnight; percent of plate control window, DMSO zero. GFP/RFP ratio change, % at 20 µM. 360,000 compounds, 0.061% hits. AID 651647, 2012;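 active = GFP/RFP ratio change of at least 30% with cell ATP level not reduced by more than half and red fluorescence within 50% of control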
#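 Assay system: HT1080 RFP-PRO-GFP cells. Benchmarks: DMSO vehicle wells and RFP-L50D-GFP reporter cell wells. Times: overnight cell settling, then overnight compound exposure, 37 °C, 5% CO2. Compound: 20 µM single dose, 1% DMSO. Read-out basis: GFP/RFP fluorescence ratio.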
# Rpn11 inh: Rpn11 (PSMD14) deubiquitinase inhibitors, primary screen, biochemical, fluorescence polarization, uHTS | human 26S proteasome, Ub4-pepOG fluorescence polarization; 20S core pre-blocked with epoxomicin | 360,000 compounds, 0.59% hits | 26S proteasome non-ATPase regulatory subunit 14 (Homo sapiens), O00487 | inhibition, % at 20 µM | AID 588493, 2011;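 active = inhibition at 20 µM, scaled to each plate's controls, above about 33%, limit read from the data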
# CSN deneddyl inh: inhibitors of CSN-mediated cullin deneddylation, primary screen, biochemical, fluorescence polarization, uHTS. Purified CSN, SCF-Nedd8-OG deneddylation. inhibition, % at 12.5 µM. 360,000 compounds, 0.38% hits. AID 651999, 2013;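 active = pattern-corrected inhibition above about 35%, with an unprinted fluorescence ratio check between 0.5 and 1.5, limit read from the data, passing the limit was not always enough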;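 note: 0% = enzyme with substrate and 100% = substrate without enzyme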
#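 Material: purified human Csn5 enzyme expressed in HEK293T cells / Medium: Tris buffer pH 7.5, NaCl, DTT, Tween-20, trehalose, ovalbumin / Compound dosing: 12.5 µM single point / Schedule: 90 min incubation of compound, enzyme and substrate at room temperature / Signal: fluorescence polarization of the substrate / Control set: no-enzyme wells high, enzyme-with-substrate wells low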
# SUMO1-SIM PPI: modulators of SUMO1 protein-protein interactions, primary screen, biochemical, uHTS. 360,000 compounds, 0.33% hits. inhibition, % at 20 µM. SUMO1 binding to a labelled peptide, TR-FRET, 1 h. Small ubiquitin-related modifier 1 (Homo sapiens), P63165; in the data active = inhibition above about 37%
# DNMT1 block: human DNMT1 methyltransferase inhibitors, primary screen, biochemical, molecular beacon, fluorescence, HinP1I cleavage, uHTS | DNA (cytosine-5)-methyltransferase 1 (Homo sapiens), P26358 | inhibition (reported as % activation of signal), % at 10 µM | 360,000 compounds, 0.83% hits | AID 588458, 2011; in the data active = inhibition above about 50%
# Target sequence (P26358 504-1616 limits assumed): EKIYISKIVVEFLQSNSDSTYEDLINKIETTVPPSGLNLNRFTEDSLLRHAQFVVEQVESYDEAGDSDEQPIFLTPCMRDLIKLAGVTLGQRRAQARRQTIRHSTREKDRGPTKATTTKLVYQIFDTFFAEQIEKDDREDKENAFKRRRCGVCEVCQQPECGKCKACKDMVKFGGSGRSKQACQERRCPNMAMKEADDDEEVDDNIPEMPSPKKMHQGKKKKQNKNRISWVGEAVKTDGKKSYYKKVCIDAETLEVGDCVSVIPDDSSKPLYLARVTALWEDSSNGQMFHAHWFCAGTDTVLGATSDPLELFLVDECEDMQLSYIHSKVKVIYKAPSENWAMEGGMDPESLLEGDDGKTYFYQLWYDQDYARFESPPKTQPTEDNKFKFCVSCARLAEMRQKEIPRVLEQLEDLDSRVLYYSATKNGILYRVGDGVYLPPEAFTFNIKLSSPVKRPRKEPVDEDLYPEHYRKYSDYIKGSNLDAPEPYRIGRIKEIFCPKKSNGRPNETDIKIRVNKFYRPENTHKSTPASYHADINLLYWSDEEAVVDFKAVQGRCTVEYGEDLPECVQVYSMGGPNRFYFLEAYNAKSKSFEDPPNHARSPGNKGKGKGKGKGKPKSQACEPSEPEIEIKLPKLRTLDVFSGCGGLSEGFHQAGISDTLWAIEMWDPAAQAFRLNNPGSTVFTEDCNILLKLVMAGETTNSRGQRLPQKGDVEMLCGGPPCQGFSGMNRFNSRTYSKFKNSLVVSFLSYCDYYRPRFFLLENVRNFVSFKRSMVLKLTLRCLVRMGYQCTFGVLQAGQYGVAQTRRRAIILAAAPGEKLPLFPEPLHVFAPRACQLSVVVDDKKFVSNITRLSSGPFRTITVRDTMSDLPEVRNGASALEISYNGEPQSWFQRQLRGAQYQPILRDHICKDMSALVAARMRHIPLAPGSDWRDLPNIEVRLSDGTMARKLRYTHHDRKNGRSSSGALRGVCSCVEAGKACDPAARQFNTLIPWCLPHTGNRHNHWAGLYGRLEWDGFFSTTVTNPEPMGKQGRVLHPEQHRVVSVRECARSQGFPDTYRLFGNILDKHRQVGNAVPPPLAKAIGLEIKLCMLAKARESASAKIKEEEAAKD
# * marks the source's active call; other numbers are inactive results; nt = no result shown. In the library only some 2.3% were active in any assay of this set; here they are far more common.
SMILES,SKN-1 inh,MT1-MMP act inh,Rpn11 inh,CSN deneddyl inh,SUMO1-SIM PPI,DNMT1 block
COC(CNC(=O)c1ccc2c3c(onc13)-c1ccccc1C2=O)OC,59,34*,-1,-3,-15,-28
Nc1[nH]c(C(=O)c2ccccc2)c(-c2c(F)cccc2F)c1C(=O)c1ccc(Cl)c(Cl)c1,2,-1,nt,-5,5,nt
CSc1nc(NCC(C)O)c2c3c(sc2n1)CN(C)CC3 (stereo unspecified),6,-3,-5,-2,1,-1
CCN1C(=O)/C(=C/C=C2/Sc3ccc4ccccc4c3N2CCO)SC1=S,31,29,17,7,41*,12
O=C(CNC(=O)c1ccccc1)N/N=C/c1ccccc1Cl,0,0,1,5,48*,-5
CCc1ccc2nc(N3C(=O)C(O)=C(C(=O)c4ccco4)C3c3cccs3)sc2c1 (stereo unspecified),5,-1,57*,11,-3,25
O=C1/C(=C\c2cccs2)SC(=S)N1C1CCS(=O)(=O)C1 (stereo unspecified),39*,0,-3,-1,-28,1
COC(=O)/C=C1\OCc2cc(OCc3ccccc3)ccc21,17,4,nt,2,7,nt
O=S1(=O)CC(N2CCC(Cc3ccccc3)CC2)CN1C1CCCCC1 (stereo unspecified),7,5,7,0,3,8
NC(=O)c1cccc(-c2ccnc3c2CC(C(=O)Nc2ccc(Cl)cc2)O3)c1 (stereo unspecified),-9,4,5,-1,4,7
COC(=O)c1ccc2nc(-c3cccc(Cl)c3)c(Cc3ccccc3OC)n2c1,14,-3,31,6,14,3
CCn1c(C)cc(C=C2C(=O)c3ccccc3C2=O)c1C,11,1,12,6,-19,-12
COc1ccc(-c2oc3c(c2C(=O)OCCO)C(OCCCO)CCC3)cc1 (stereo unspecified),11,5,nt,-3,-3,nt
CCN1C(c2ccccc2)=C(c2ccccc2)S/C1=C\C=C1/SC(=S)N(C)C1=O,50*,31,29,14,5,5
N#C/C(=N/Nc1ccc(OC(F)(F)F)cc1)C(N)=S,54*,-28,-2,-3,-16,-6
CN(Cc1ccc(Cl)c(Cl)c1)C(c1cc2ccccc2o1)c1nnnn1C(C)(C)C (stereo unspecified),16,-12,nt,2,-2,nt
COc1ccc(OC)c(NC(=O)C2(C)CCN2C(=O)CCC2CCCC2)c1 (stereo unspecified),10,-3,-9,3,3,0
Cc1ccc(C(=O)NC(=S)Nc2ccc(-c3ccc(CO)o3)cc2)cc1,12,-5,30,10,6,-18
Cc1nn2cc(-c3ccc(Cl)cc3)nc2s1,45*,13,-2,-4,-2,3
O=C1NN=C(CSc2n[nH]c(=S)s2)CS1,-8,0,7,-2,50*,4
CCCCC1OC2(C)OC(=N)C1(C#N)C(C#N)(C#N)C2c1ccccc1 (stereo unspecified),44*,-7,-42,-29,3,-6
CCc1ccc(CNc2ccc(O)cc2)cc1,20,21,-1,32,74*,75*
COc1ccc(Oc2nc(C)nc3c2oc2ccccc23)cc1,14,3,-2,6,-4,-4
CC1(Cc2ccc(OC(F)(F)F)cc2)C(=O)Nc2ccc(OC(F)(F)F)cc21 (stereo unspecified),38*,0,-3,2,3,-7
COc1ccc2c(c1)OC/C(=C/c1cccs1)C2=O,54*,3,0,0,-30,2
SMILES,SKN-1 inh,MT1-MMP act inh,Rpn11 inh,CSN deneddyl inh,SUMO1-SIM PPI,DNMT1 block
Cc1ccc(S(=O)(=O)c2c(N)n(CCC(C)C)c3nc4ccccc4nc23)cc1,33,-41,19,29,42*,29
CSc1nc(-c2ccco2)nn1C(=O)c1ccc(C)cc1,36*,0,33,3,8,-1
CCCC1NC(=O)c2cc3ccccc3cc2-n2c1nc1cc(F)ccc1c2=O (stereo unspecified),-5,-6,-5,-1,-18,-1
CCC(=O)N1CCC1(C)C(=O)Nc1ccc(OC)c(OC)c1 (stereo unspecified),3,0,1,2,-2,-2
O=C(/C=C/c1cn(-c2ccccc2)nc1-c1cccc(Cl)c1)N1CCN(c2ccccn2)CC1,12,-13,3,153*,-2,-10
COc1ccccc1-c1c(C(F)(F)F)oc2cc(OC(=O)c3cccc([N+](=O)[O-])c3C)ccc2c1=O,36*,4,0,-2,-1,18
O=C(Nc1ccc(F)cc1F)c1noc2c1CCC2,1,0,-22,32,4,88*
COc1ccc(OCCNc2cc(Cl)ccc2[N+](=O)[O-])cc1,17,0,nt,47*,-6,-14
CC(C)NC(=O)Nc1nnc([C@H]2C[C@H](O)[C@@H](CO)O2)s1,-6,5,-1,5,-2,0
Nc1c(C(=O)O)ccc2c1C(=O)c1ccccc1C2=O,61,31,2,6,10,-1
Cc1ccc(/C=C/c2nc3ccccc3s2)s1,-6,-16,14,4,-11,0
O=C1SC(SCc2ccccc2)=N/C1=C\c1ccc(C(=O)O)cc1,20,-2,-1,-8,-1,2
CCN(CC)CCNc1ncnc2c1sc1nc(N3CCCC3)c3c(c12)CC(C)(C)OC3,17,-3,2,2,16,0
C=C(C)C(=O)Nc1ccc2c(c1)OCCOCCOCCO2,12,0,-8,18,57*,90*
COc1cc(C(O)c2nc(-c3cccc(NC(C)=O)c3)cs2)ccc1F (stereo unspecified),-4,3,-6,4,0,-4
c1ccc2sc(-c3ccncc3)nc2c1,39*,2,-14,4,-12,-2
O=C(NCc1ccccc1)c1cc(C2CCCN(C(=O)c3ccccc3)C2)on1 (stereo unspecified),3,-3,-3,-2,-3,4
NC(=O)COc1ccc2oc(-c3ccccc3)cc(=O)c2c1,-7,-4,-8,1,-3,7
